An excerpt weighted towards active compounds, which were near 3.7% of everything screened.
JMJD2C inh: blocks human GASC-1 demethylase activity; Q9H3R0; GST-JMJD2C(1-420) H3K9me3 demethylation, DELFIA europium; inhibition, % at 2.35 µM; 330,000 compounds, 0.069% hits;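 active means more than half of a compound's replicate wells show inhibition beyond 50%, single wells judged on their own value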;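 further: signal counts dimethyl H3K9 product captured on neutravidin plate; 0% = median of DMSO wells and 100% = 0.3 times that DMSO median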
Target sequence (Q9H3R0 1-420 limits assumed): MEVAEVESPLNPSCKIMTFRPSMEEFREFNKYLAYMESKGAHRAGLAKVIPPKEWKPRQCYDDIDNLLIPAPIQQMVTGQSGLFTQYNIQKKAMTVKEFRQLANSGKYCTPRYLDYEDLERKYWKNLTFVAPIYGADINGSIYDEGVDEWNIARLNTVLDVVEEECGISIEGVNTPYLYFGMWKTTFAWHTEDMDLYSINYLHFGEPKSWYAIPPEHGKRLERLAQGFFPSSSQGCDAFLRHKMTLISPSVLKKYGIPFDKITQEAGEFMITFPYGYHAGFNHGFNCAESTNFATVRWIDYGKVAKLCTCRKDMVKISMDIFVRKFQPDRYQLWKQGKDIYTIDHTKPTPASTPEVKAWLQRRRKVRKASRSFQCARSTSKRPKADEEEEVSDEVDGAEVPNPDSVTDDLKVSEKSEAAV
FXN GAA850 act: increases GAA850 frataxin promoter reporter activity; 360,000 compounds, 0.56% hits; AID 540364; activation, % at 6 µM; HEK293 lucGAA850 FXN promoter luciferase reporter, 24 h; percent of 10 µM SAHA response;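 active means activation above the average of all compounds screened plus 3 SD, cutoff fixed separately per campaign, cut at about 7.5% in these data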;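 further: 0% = DMSO wells and 100% = 10 µM SAHA wells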
SR-BI HDL uptake: mouse SR-BI HDL lipid transfer inhibition | ldlA[mSR-BI] CHO cells, DiI-HDL uptake fluorescence, 3 h | AID 488896 | Q61009 | 320,000 compounds, 0.96% hits | inhibition, % at 12.5 µM;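 active means mean replicate inhibition of at least 70% and a set share of replicates each scoring 70 or more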;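 further: 0% = median of neutral control wells and 100% = median of positive control wells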
SR-BI uptake up: enhances SR-BI lipid uptake from DiI-HDL; CHO ldlA[mSR-BI] cells, DiI-HDL uptake fluorescence, 3 h; 100 = double the neutral-control signal; activation, % at 12.5 µM; 320,000 compounds, 0.096% hits;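 active means mean replicate activation of at least 60% and every replicate at or above 60%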;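 further: 0% = median plate neutral-control signal and 100% = twice that signal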
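Test system: SR-BI-overexpressing, LDLR-lacking CHO cells; Also added: labelled HDL, 10 µg/mL; Measured by: bottom-read cell fluorescence after medium removal, ex 550/em 595 nm; Timing: 3 h uptake period with compound, 37 °C; Buffer or medium: F12, 0.5% BSA, 25 mM HEPES; Doses: single compound concentration, delivered by pin transfer.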
AHR activator: activates the human aryl hydrocarbon receptor; P35869; AHR-responsive luciferase reporter cells, luminescence; activation, % at 5 µM; 320,000 compounds, 2.5% hits; AID 2796; in the data active means activation above about 47%;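 further: 0% = vehicle wells and 100% = reference agonist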
GAA30 FXN cntr: counter-screen for GAA850 frataxin promoter activators: GAA30 promoter activation; activation, % at 6 µM; shares compounds with FXN GAA850 act; HEK293 lucGAA30 FXN promoter luciferase, 24 h; DMSO = 0%, 5 µM ipriflavone = 100%; 1,900 compounds, 66% hits; AID 588350;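 active means mean activation above the mean of solvent-only control wells plus 3 SD, cut at about 22% in these data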;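 further: counterscreen of GAA850 promoter hits where activity marks nonselective or luminescence artifacts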
FXN GAA850 conf: GAA850 FXN promoter activation confirmation. shares compounds with FXN GAA850 act. HEK293 lucGAA850 FXN promoter luciferase reporter, 24 h; 100% = activation by SAHA. activation, % at 6 µM. 1,900 compounds, 86% hits. AID 588351;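 active means mean activation above a set limit taken from the primary screen, cut at about 8% in these data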;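 further: 0% = DMSO wells and 100% = 10 µM SAHA wells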
* marks the source's active call; other numbers are inactive results; i = inactive; x = no result shown.

SMILES	JMJD2C inh	FXN GAA850 act	SR-BI HDL uptake	SR-BI uptake up	AHR activator	GAA30 FXN cntr	FXN GAA850 conf
O=[N+]([O-])c1ccc(N/N=C/c2cccc(O)c2O)cc1	23	15*	41	-41	3	77*	40*
O=C(C1CCCCC1)N1CCC2CC1c1cc(Cl)ccc12 (stereo not given)	x	0	-3	3	x	x	x
O=C(O)c1ccc(-c2nc(-c3ccccc3)cs2)cc1	-3	4	-19	19	11	x	x
O=C(COc1ccc(/C=N/NS(=O)(=O)c2ccccc2)cc1)NCc1ccccc1	0	1	-4	4	1	x	x
Cc1ccc(N2C(=O)N3[C@H](c4ccc(Cl)cc4)[C@@H]4C(=O)N(C5CCCCC5)C(=O)[C@@H]4[C@]3(Cc3ccccc3)C2=O)cc1	i	12*	-3	3	0	43*	17*
CN(C)C(=O)CCC(=O)N1CCCC(C(=O)c2ccc3c4c(cccc24)CC3)C1 (stereo not given)	4	10*	15	-15	3	44*	13*
COc1cc2c(cc1OC)-c1cc(NC3CCCCCC3)nc(=O)n1CC2	0	12*	10	1	2	26*	12*
Cc1ccc2nc(-c3ccccn3)cc(C(=O)N3CCN(c4ncccn4)CC3)c2c1	x	0	-14	14	0	x	x
O=C(C1=C[C@H](c2csc3ccccc23)C[C@H](OCCCCO)O1)N1CCN(Cc2ccc3c(c2)OCO3)CC1	2	-1	49	-49	2	x	x
COCCCNc1nc(SCc2ccccc2)nc2sc3c(c12)CCC3	-3	14*	x	x	7	31*	21*
C=CCn1cc(/C=N/N2C(=O)C3C4C=CC(C4)C3C2=O)c2ccccc21 (stereo not given)	-8	2	2	-2	15	x	x
Cn1c2ccccc2c(=O)c2ccc(NCc3ccc4c(c3)OCO4)cc21	x	11*	-1	1	x	71*	27*
O=C(NCc1ccc2c(c1)OCO2)c1nc(S(=O)(=O)Cc2ccccc2F)ncc1Cl	-10	21*	-9	9	4	41*	65*
CN1CCC[C@H]1CCNc1ccc2c(=O)c3ccccc3n(C)c2c1	x	13*	17	-17	x	46*	69*
COc1cc(NC(=O)c2cc3ccccc3o2)c(OC)cc1Br	-5	17*	49	-49	44	24*	16*
CC1CCN(c2ccc(NC(=S)NC(=O)c3ccco3)cc2)CC1	-1	7.9*	2	-2	5	69*	32*
O=C(Nc1ccc(-c2nc3ccc(NC(=O)c4cccs4)cc3[nH]2)cc1)c1cccs1	-7	15*	20	-20	-1	3	32*
COc1ccc(NC(=O)C2CCCN2S(=O)(=O)c2ccc3c(c2)CCC(=O)N3)cc1Cl (stereo not given)	-5	9.1*	-1	1	0	6	12*
Cc1c(C(=O)Nc2ccc(Cl)cc2)c2ccccn2c1C(=O)c1ccc(F)cc1	15	1	51	-51	3	x	x
CCN(CC)S(=O)(=O)c1ccc(NS(=O)(=O)CC23CCC(CC2=O)C3(C)C)cc1 (stereo not given)	0	4	0	0	0	x	x
COc1ccc(-c2noc(-c3ccccc3Cl)n2)cc1OC	-1	8.6*	37	-37	8	112*	40*
C=CCN(CC=C)C(=S)NC(=O)c1ccc(-c2ccccc2)cc1	8	1	-8	8	3	x	x
O=C(NNS(=O)(=O)c1ccccc1)c1sccc1-n1cccc1	6	-1	-8	x	2	x	x
CCOC(=O)Nc1ccc(S(=O)(=O)NC2CCCCC2)cc1	3	1	0	0	-2	x	x
CC[C@]1(C(=O)OC)[C@H]2C(=O)N(Cc3ccccc3)C(=O)[C@H]2[C@H]2CN=C(SCc3ccc(C(=O)OC)cc3)N21	x	9.5*	-11	11	x	14	11*
Cc1ccc(NC(=O)Nc2ccc3c(c2)OCO3)c(Br)c1	19	5	-6	6	20	x	x
